According to ChEMBL document CHEMBL4414562, “Discovery of the First in Vivo Active Inhibitors of the Soluble Epoxide Hydrolase Phosphatase Domain” (J Med Chem, 2019):
The source made the active and inactive calls. The calls are words filed in the database; no cut-off is given here.

Legend:
Homo sapiens [1] = species: Homo sapiens; assay: Induction of stabilization of hexa-His-tagged human soluble epoxide hydrolase N-terminal phosphatase domain expressed in Escherichia coli BL21(DE3) at 50 uM by differential scanning fluorimetry
[2] = molecular target: T1, Bifunctional epoxide hydrolase 2 (Homo sapiens) (UniProt P34913); assay: Induction of stabilization of hexa-His-tagged human soluble epoxide hydrolase C-terminal hydrolase domain expressed in Escherichia coli BL21(DE3) at 50 uM by differential scanning fluorimetry
T1 sequence (whole entry): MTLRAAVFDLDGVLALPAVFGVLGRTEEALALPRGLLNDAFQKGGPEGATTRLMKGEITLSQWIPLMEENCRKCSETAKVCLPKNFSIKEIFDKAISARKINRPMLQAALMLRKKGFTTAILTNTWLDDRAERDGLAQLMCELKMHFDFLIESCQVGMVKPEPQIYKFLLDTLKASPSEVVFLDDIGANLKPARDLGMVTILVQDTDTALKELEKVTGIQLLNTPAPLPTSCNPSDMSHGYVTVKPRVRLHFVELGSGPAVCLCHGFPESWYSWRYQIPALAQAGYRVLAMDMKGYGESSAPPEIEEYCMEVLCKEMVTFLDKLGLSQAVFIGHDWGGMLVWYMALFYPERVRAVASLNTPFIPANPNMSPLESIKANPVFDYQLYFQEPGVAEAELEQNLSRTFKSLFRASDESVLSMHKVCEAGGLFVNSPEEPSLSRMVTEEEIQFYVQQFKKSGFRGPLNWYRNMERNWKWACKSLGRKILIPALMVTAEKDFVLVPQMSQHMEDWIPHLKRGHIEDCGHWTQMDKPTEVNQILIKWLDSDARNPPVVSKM

[3] = Binding affinity to hexa-His-tagged human soluble epoxide hydrolase N-terminal phosphatase domain expressed in Escherichia coli BL21(DE3) by ITC assay
In short: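 Inverse-mode ITC with 185 μM freshly prepared sEH-P in the syringe and inhibitor in the cell. Both in 50 mM acetate, 10 mM MgCl2, 5% glycerol, pH 5.75 with 2% DMSO. Run at 25 °C, 350 rpm stirring, 20−25 injections of 8−10 μL, 200 s spacing. Inhibitor concentration chosen to optimize curve shape. Heats fitted to a single-site model.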

[4] = Competitive inhibition of hexa-His-tagged human soluble epoxide hydrolase N-terminal phosphatase domain expressed in Escherichia coli BL21(DE3) pre-incubated for 30 mins before DiFMUP substrate addition by fluorescence based assay
[5] = Cmax in Sprague-Dawley rat at 30 mg/kg, po monitored over 8 hrs by LC-MS analysis; type: ADME, organism-based; design: dose 30 mg/kg, route oral; settings: in vivo
In short: (§1)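 Male Sprague-Dawley rats (n = 3) given a single oral dose of 30 mg/kg. Plasma compound concentration followed over 8 h. Cmax and half-life derived from the plasma concentration–time profile.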

[6] = Half life in Sprague-Dawley rat at 30 mg/kg, po monitored over 8 hrs by LC-MS analysis; type: ADME, organism-based; settings: in vivo; in short: as §1
Rattus norvegicus [7] = assay: Inhibition of sEH-H in Sprague-Dawley rat assessed as effect on ratio of 14,15-EET to 14,15-DHET in plasma at 30 mg/kg, po after 8 hrs by LC-MS/MS analysis; type: functional, organism-based
In short: (§2)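 Male Sprague-Dawley rats given a single oral dose of 30 mg/kg or vehicle (n = 3 per group). Plasma collected 8 h later. Epoxy fatty acid/diol ratios and LPA/corresponding MAG ratios quantified by LC−MS/MS.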

Rattus norvegicus [8] = assay: Inhibition of sEH-H in Sprague-Dawley rat assessed as effect on ratio of 12,13-EpOME to 12,13-DiHOME in plasma at 30 mg/kg, po after 8 hrs by LC-MS/MS analysis; type: functional, organism-based; in short: as §2
Rattus norvegicus [9] = assay: Inhibition of sEH-H in Sprague-Dawley rat assessed as effect on ratio of 19,20-EpDPA […] in plasma at 30 mg/kg, po after 8 hrs by LC-MS/MS analysis; type: functional, organism-based; in short: as §2
Rattus norvegicus [10] = assay: Inhibition of sEH-P in Sprague-Dawley rat assessed as effect on ratio of sn1-18:1 LPA to corresponding monoacylglycerol species in plasma at 30 mg/kg, po after 8 hrs by LC-MS/MS analysis; type: functional, organism-based; in short: as §2
Rattus norvegicus [11] = assay: Inhibition of sEH-P in Sprague-Dawley rat assessed as effect on ratio of sn1-18:2 LPA to corresponding monoacylglycerol species in plasma at 30 mg/kg, po after 8 hrs by LC-MS/MS analysis; type: functional, organism-based; in short: as §2
Rattus norvegicus [12] = assay: Inhibition of sEH-P in Sprague-Dawley rat assessed as effect on ratio of sn1-20:4 LPA to corresponding monoacylglycerol species in plasma at 30 mg/kg, po after 8 hrs by LC-MS/MS analysis; type: functional, organism-based; in short: as §2
Homo sapiens [13] = species: Homo sapiens; assay: Inhibition of soluble epoxide hydrolase N-terminal phosphatase domain in human PBMC assessed as reduction in MAG/LPA ratio at 30 uM incubated for 24 hrs by LC-MS/MS analysis
Homo sapiens [14] = species: Homo sapiens
[15] = molecular target: T2, Bifunctional epoxide hydrolase 2 (Homo sapiens, UniProt P34913); assay: Inhibition of hexa-His-tagged human soluble epoxide hydrolase C-terminal hydrolase domain expressed in Escherichia coli BL21(DE3) pre-incubated for 30 mins before PHOME substrate addition by fluorescence based assay
T2 sequence (P34913 whole entry): T1 sequence (whole entry)

[16] = molecular target: T2, Bifunctional epoxide hydrolase 2; assay: Inhibition of hydrolase activity of full length human soluble epoxide hydrolase pre-incubated for 30 mins before PHOME substrate addition by fluorescence based assay
In short: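 Hydrolase assay with 0.1 μM full-length enzyme in Bis-Tris pH 7 containing 0.1 mg/mL BSA and 0.01% Triton X-100. Reaction started with PHOME (50 μM final). Triplicates.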

[17] = molecular target: T2, Bifunctional epoxide hydrolase 2; assay: Inhibition of phosphatase activity of full length human soluble epoxide hydrolase pre-incubated for 30 mins before FDP substrate addition by fluorescence based assay
[18] = molecular target: T3, Bifunctional epoxide hydrolase 2 (Rattus norvegicus, UniProt P80299); assay: Inhibition of phosphatase activity of full length rat soluble epoxide hydrolase pre-incubated for 30 mins before FDP substrate addition by fluorescence based assay
T3 sequence (P80299 whole entry): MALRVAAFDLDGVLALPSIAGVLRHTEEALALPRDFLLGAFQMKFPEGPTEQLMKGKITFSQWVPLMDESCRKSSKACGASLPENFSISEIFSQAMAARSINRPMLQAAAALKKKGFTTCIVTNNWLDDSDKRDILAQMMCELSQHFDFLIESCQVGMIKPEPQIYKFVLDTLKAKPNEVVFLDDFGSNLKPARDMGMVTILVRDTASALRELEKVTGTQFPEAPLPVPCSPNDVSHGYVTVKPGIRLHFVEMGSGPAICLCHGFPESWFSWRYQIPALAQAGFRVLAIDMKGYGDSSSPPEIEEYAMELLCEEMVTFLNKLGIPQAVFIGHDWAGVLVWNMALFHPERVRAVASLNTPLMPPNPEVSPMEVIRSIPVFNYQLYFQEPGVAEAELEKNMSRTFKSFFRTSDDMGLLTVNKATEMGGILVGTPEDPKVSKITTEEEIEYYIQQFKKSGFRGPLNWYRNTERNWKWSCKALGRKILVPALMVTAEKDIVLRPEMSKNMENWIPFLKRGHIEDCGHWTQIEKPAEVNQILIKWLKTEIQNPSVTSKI

Activity (Homo sapiens [1])	Activity [2]	Cmax [5]	t1/2 [6]	inhibition (Homo sapiens [13])	ΔTm (Homo sapiens [14])	IC50 [15]	IC50 [16]	IC50 [17]	IC50 [18]	SMILES	Kd [3]	Ki [4]	inhibition (Rattus norvegicus [7])	inhibition (Rattus norvegicus [8])	inhibition (Rattus norvegicus [9])	inhibition (Rattus norvegicus [10])	inhibition (Rattus norvegicus [11])	inhibition (Rattus norvegicus [12])
Active	inactive	128 µM	7 h	Active	6.6 °C	12 µM	–	–	–	O=C(O)CCCc1nc(-c2ccc(Cl)c(Cl)c2)c(-c2ccccc2)o1	0.3 µM	0.05 µM	inactive	inactive	inactive	Active	Active	Active
–	–	–	–	–	–	–	> 300 µM	70 µM	62.5 µM	O=C(O)CCc1nc(-c2ccccc2)c(-c2ccccc2)o1 [OXAPROZIN]	–	–	–	–	–	–	–	–
